These results are taken from the array DNA melting data of Ke et al. (doi:10.1101/2024.01.08.574731).

A short description of series [1]: melting temperature; fluorescence melt of hairpins on a sequencing array, two-state fit, raised by 9.35 °C to match UV melts. As to conditions: sodium 0.088 M. In outline: (§1)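 Bootstrapped two-state fits yielded melting temperature and folding enthalpy for library hairpins. Cy3 fluorescence, with annealed Cy3 and quencher oligos, was imaged on a sequenced MiSeq flow cell in 50 mM Na-HEPES pH 8.0, 25 mM NaCl in 2.5 °C steps up to 60 °C, and normalised to pre-quench Cy3 and to control constructs. Four replicates were combined by inverse variance, and fitted temperatures were raised by 9.35 °C to match UV melts.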

Series [2] in a line: folding enthalpy; higher = less favourable; fluorescence melt of hairpins on a sequencing array, two-state fit. As to conditions: sodium 0.088 M. In outline:
as §1

Consider GGTGGCGGAAACGCTGCC ((..(((....)))..)), for which the Tm in series [1] was found to be 54.5 °C. For the same sequence, the folding enthalpy in series [2] was -31.8 kcal/mol.

Take GGTGGGGGAAACTCCACC (((((.(....).))))): the Tm in series [1] was 56.4 °C. Besides, the folding enthalpy in series [2] is -45.9 kcal/mol.

As for GGTGGTGCGAAAGCAACC (((..(((....)))))), in series [1], the Tm stood at 53.3 °C. Moreover, the folding enthalpy in series [2] is -15.4 kcal/mol.

For the sequence GGTGGTGGAAACATCACC ((((.((....)).)))), the Tm in series [1] came to 52.3 °C. In addition, the folding enthalpy in series [2] is -41.3 kcal/mol.

For GGTGGTGGAAACATCGCC ((.(.((....)).).)), the Tm in series [1] is 44.6 °C. Also, the folding enthalpy in series [2] was -27.4 kcal/mol.

As for GGTGGTTCGAAAGAAACC (((..(((....)))))), the Tm in series [1] turned out to be 41.5 °C. In series [2], the folding enthalpy is -20.4 kcal/mol.

On to GGTGTACGAAAGTATACC (((.(((....))).))), for which the Tm in series [1] worked out at 53.3 °C. In addition, the folding enthalpy in series [2] is -47.6 kcal/mol.

For the sequence GGTGTAGAAATACACC ((((((....)))))), the Tm in series [1] amounted to 53.7 °C. Moreover, the folding enthalpy in series [2] was -29.6 kcal/mol.

GGTGTAGGAAACTACATC (.(((((....))))).): the Tm in series [1] is 42.2 °C. The folding enthalpy in series [2] is -27.4 kcal/mol.

For GGTGTAGGAAACTATGCC ((..(((....)))..)), the Tm in series [1] amounted to 35.7 °C. The folding enthalpy in series [2] is -32.3 kcal/mol.

With GGTGTCCGAAAGGAAACC (((.(((....))).))), the Tm in series [1] was found to be 52.7 °C. Also, the folding enthalpy in series [2] was -27.9 kcal/mol.

Turning to GGTGTCGAAAGACCCACC ((((((....)))..))), the Tm in series [1] amounted to 45.1 °C. The folding enthalpy in series [2] is -12.1 kcal/mol.

For the sequence GGTGTCGGAAACGACGCC ((.((((....)))).)), the Tm in series [1] is 64.5 °C. Also, the folding enthalpy in series [2] is -28.6 kcal/mol.

Consider GGTGTCGGAAACGATGCC ((..(((....)))..)), for which, in series [1], the Tm is 49.4 °C. The folding enthalpy in series [2] is -26.7 kcal/mol.

Consider GGTGTGGGAAACTGCACC ((((..(....)..)))), for which the Tm in series [1] is 47.7 °C. In addition, in series [2], the folding enthalpy was -26.3 kcal/mol.

With GGTGTTCGAAAGAAACC (((.(((....)))))), in series [1], the Tm was 34.1 °C. In addition, in series [2], the folding enthalpy is -14.1 kcal/mol.

With GGTGTTGGAAACAACACC (((((((....))))))), the Tm in series [1] amounted to 66.5 °C. Moreover, in series [2], the folding enthalpy is -38.4 kcal/mol.

Turning to GGTGTTGGAAACAGCACC ((((.((....)).)))), the Tm in series [1] came out at 51.8 °C. In series [2], the folding enthalpy was -37.1 kcal/mol.

As for GGTGTTTCGAAAGAAACC (((..(((....)))))), the Tm in series [1] was 42.5 °C. Besides, the folding enthalpy in series [2] is -13.2 kcal/mol.

For GGTTAAGGAAACTTAATC (.(((((....))))).), the Tm in series [1] was found to be 31.7 °C. In addition, the folding enthalpy in series [2] is -21.7 kcal/mol.

Consider GGTTACGAAAGTAGTACC ((((((....)))..))), for which the Tm in series [1] was 34.8 °C. The folding enthalpy in series [2] is -14.8 kcal/mol.

Turning to GGTTACGAAAGTATCACC ((((((....)))..))), the Tm in series [1] was 28.2 °C. In addition, the folding enthalpy in series [2] was -12.5 kcal/mol.

For the sequence GGTTAGAAATAACC (((((....))))), the Tm in series [1] is 40 °C. The folding enthalpy in series [2] is -16.4 kcal/mol.

With GGTTAGGAAACTAACC ((((((....)))))), the Tm in series [1] is 52.3 °C. Besides, in series [2], the folding enthalpy is -35.6 kcal/mol.

As to GGTTAGGGAAACCTAGCC ((.((((....)))).)), the Tm in series [1] is 46.3 °C. Also, the folding enthalpy in series [2] was -27.2 kcal/mol.

As for GGTTATCGAAAGATACC (((.(((....)))))), in series [1], the Tm amounted to 43.1 °C. In addition, the folding enthalpy in series [2] was -25 kcal/mol.

As for GGTTATCGAAAGATCACC (((.(((....))).))), the Tm in series [1] came to 42.3 °C. The folding enthalpy in series [2] is -30.4 kcal/mol.

Consider GGTTCACGAAAGTGGACC (((.(((....))).))), for which the Tm in series [1] was determined as 63 °C. The folding enthalpy in series [2] was -38 kcal/mol.

Turning to GGTTCAGAAATGAACC ((((((....)))))), the Tm in series [1] is 54.6 °C. Further, the folding enthalpy in series [2] is -38.8 kcal/mol.

Regarding GGTTCAGCGAAAGCTACC (((..(((....)))))), in series [1], the Tm came out at 32.7 °C. In addition, the folding enthalpy in series [2] was -16 kcal/mol.

Take GGTTCAGGAAACTAAACC ((((.((....)).)))): the Tm in series [1] was found to be 28.6 °C. In addition, the folding enthalpy in series [2] is -15.3 kcal/mol.

On to GGTTCCCGAAAGGGACC (((.(((....)))))), for which the Tm in series [1] was determined as 59.9 °C. Also, the folding enthalpy in series [2] is -23 kcal/mol.

With GGTTCCGAAAGGAAAACC ((((((....)))..))), the Tm in series [1] turned out to be 43.6 °C. The folding enthalpy in series [2] was -18.5 kcal/mol.

For GGTTCCGAAAGGAAACC ((((((....))).))), the Tm in series [1] turned out to be 53.7 °C. In addition, the folding enthalpy in series [2] is -25.9 kcal/mol.

On to GGTTCCGAAAGGAAGACC ((((((....)))..))), for which the Tm in series [1] amounted to 42.1 °C. In addition, the folding enthalpy in series [2] is -15.1 kcal/mol.

With GGTTCCGAAAGGACAACC ((((((....)))..))), in series [1], the Tm amounted to 36.7 °C. In series [2], the folding enthalpy is -19.9 kcal/mol.

Regarding GGTTCCGAAAGGACGACC ((((((....)))..))), the Tm in series [1] came to 37.4 °C. The folding enthalpy in series [2] is -15.8 kcal/mol.
